Assay results as given in ChEMBL document CHEMBL1132926, “2-amino-2-oxazolines as subtype selective alpha(2) adrenoceptor agonists” (J Med Chem, 2000).
Active and inactive are the calls of the source. The rule behind the calls is not given here.

Assays:
[1] = molecular target: T1, Alpha-2A adrenergic receptor (Homo sapiens, UniProt P08913); experiment: Inhibitory constant against human Alpha-2A adrenergic receptor expressed in LM(tk-) cells using [3H]rauwolscine; assay type: cell-based
T1 sequence (P08913 whole entry): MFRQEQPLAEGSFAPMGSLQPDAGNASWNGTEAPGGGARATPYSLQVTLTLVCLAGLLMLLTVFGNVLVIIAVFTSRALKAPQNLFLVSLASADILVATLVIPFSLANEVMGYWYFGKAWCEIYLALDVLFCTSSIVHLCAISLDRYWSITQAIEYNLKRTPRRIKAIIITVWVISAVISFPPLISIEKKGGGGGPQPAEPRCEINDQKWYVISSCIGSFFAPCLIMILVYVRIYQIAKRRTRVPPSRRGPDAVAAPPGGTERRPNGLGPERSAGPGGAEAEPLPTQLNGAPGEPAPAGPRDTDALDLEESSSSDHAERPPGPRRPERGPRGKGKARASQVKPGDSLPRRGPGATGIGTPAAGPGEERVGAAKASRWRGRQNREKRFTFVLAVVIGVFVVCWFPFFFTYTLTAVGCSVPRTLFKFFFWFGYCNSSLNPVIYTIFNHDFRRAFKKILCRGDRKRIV
How it was run: (§1)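 Equilibrium competition binding against [3H]rauwolscine on membranes from cultured cells stably transfected with cloned human alpha2 subtypes: alpha2A and alpha2C in LM(tk-) cells, alpha2B in Y-1 cells. Equilibrium inhibition constants were estimated by nonlinear regression and reported as pKi.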

[2] = molecular target: T2, Alpha-2B adrenergic receptor (Homo sapiens, UniProt P18089); experiment: Inhibitory constant against human Alpha-2B adrenergic receptor expressed in Y-1 cells using [3H]rauwolscine; assay type: cell-based; how it was run: as §1
T2 sequence (P18089 whole entry): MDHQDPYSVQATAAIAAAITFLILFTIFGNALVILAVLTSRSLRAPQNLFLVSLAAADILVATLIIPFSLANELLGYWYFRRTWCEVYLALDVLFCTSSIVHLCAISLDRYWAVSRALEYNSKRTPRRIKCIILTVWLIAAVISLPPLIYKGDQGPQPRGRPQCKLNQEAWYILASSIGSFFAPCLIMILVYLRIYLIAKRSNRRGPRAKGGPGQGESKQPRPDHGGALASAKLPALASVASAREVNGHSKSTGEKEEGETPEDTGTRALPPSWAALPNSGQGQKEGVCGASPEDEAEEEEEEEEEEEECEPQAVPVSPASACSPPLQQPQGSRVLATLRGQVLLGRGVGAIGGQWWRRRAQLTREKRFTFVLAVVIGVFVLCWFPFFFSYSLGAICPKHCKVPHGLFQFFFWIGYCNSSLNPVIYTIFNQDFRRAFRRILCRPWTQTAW

[3] = molecular target: T3, Alpha-2C adrenergic receptor (Homo sapiens, UniProt P18825); experiment: Inhibitory constant, using [3H]rauwolscine in LM(tk-) cells stably transfected with cloned human Alpha-2C adrenergic receptor; assay type: cell-based; how it was run: as §1
T3 sequence (P18825 whole entry): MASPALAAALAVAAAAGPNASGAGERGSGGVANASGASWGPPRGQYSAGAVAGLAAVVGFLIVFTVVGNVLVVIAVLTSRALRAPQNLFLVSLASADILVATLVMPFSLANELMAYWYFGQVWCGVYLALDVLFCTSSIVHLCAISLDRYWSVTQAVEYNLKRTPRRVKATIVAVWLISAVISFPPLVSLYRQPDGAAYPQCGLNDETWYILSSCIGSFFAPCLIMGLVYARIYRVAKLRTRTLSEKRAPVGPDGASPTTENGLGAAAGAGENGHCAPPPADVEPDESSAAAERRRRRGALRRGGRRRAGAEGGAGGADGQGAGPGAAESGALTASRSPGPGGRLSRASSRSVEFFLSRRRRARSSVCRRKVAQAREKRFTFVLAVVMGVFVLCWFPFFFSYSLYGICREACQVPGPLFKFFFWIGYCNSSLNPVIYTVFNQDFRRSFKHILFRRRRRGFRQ

[4] = molecular target: T4, Alpha-2C adrenergic receptor (Homo sapiens) (UniProt P18825); experiment: Alpha-2C adrenergic receptor agonism measured as ability to inhibit forskolin-stimulated synthesis of cAMP; NA=not active; assay type: functional
T4 sequence (whole entry): T3 sequence (P18825 whole entry)

[5] = molecular target: T5, Alpha-2A adrenergic receptor (Homo sapiens) (UniProt P08913); experiment: Alpha-2A adrenergic receptor agonism measured as ability to inhibit forskolin-stimulated synthesis of cAMP; NA=not active; assay type: functional
T5 sequence (whole entry): T1 sequence (P08913 whole entry)

[6] = molecular target: T6, Alpha-2B adrenergic receptor (Homo sapiens) (UniProt P18089); experiment: Alpha-2B adrenergic receptor agonism measured as ability to inhibit forskolin-stimulated synthesis of cAMP; NA=not active; assay type: functional
T6 sequence (whole entry): T2 sequence (P18089 whole entry)

[7] = molecular target: T6, Alpha-2B adrenergic receptor (Homo sapiens); experiment: Alpha-2B adrenergic receptor agonism measured as ability to inhibit forskolin-stimulated synthesis of cAMP; NA=not active (IA< 0.3); assay type: functional
[8] = molecular target: T4, Alpha-2C adrenergic receptor (Homo sapiens); experiment: Alpha2c receptor agonism measured as ability to inhibit forskolin-stimulated synthesis of cAMP; NA=not active (IA< 0.3); assay type: functional
[9] = molecular target: T1, Alpha-2A adrenergic receptor; experiment: Alpha-2A adrenergic receptor agonism measured as ability to inhibit forskolin-stimulated synthesis of cAMP; assay type: functional
[10] = molecular target: T3, Alpha-2C adrenergic receptor; experiment: (§2) Alpha2c receptor agonism measured as ability to inhibit forskolin-stimulated synthesis of cAMP; assay type: functional
[11] = molecular target: T6, Alpha-2B adrenergic receptor (Homo sapiens); experiment: Alpha2b receptor agonism measured as ability to inhibit forskolin-stimulated synthesis of cAMP; NA=not active; assay type: functional
[12] = molecular target: T6, Alpha-2B adrenergic receptor (Homo sapiens); experiment: Alpha2b receptor agonism measured as ability to inhibit forskolin-stimulated synthesis of cAMP;NA=not active; assay type: functional
[13] = molecular target: T3, Alpha-2C adrenergic receptor; experiment: Alpha-2C adrenergic receptor agonism measured as ability to inhibit forskolin-stimulated synthesis of cAMP; assay type: functional
[14] = molecular target: T2, Alpha-2B adrenergic receptor; experiment: (§3) Alpha-2B adrenergic receptor agonism measured as ability to inhibit forskolin-stimulated synthesis of cAMP; assay type: functional
[15] = molecular target: T3, Alpha-2C adrenergic receptor; experiment: Inhibitory constant determined using [3H]rauwolscine in LM(tk-) cells stably transfected with cloned human Alpha-2C adrenergic receptor; assay type: cell-based; how it was run: as §1
[16] = molecular target: T6, Alpha-2B adrenergic receptor (Homo sapiens); experiment: as §3; assay type: functional
[17] = molecular target: T4, Alpha-2C adrenergic receptor (Homo sapiens); experiment: as §2; assay type: functional
[18] = molecular target: T5, Alpha-2A adrenergic receptor (Homo sapiens); experiment: Alpha2a receptor agonism measured as ability to inhibit forskolin-stimulated synthesis of cAMP; assay type: functional
[19] = molecular target: T4, Alpha-2C adrenergic receptor (Homo sapiens); experiment: Alpha2c receptor agonism measured as ability to inhibit forskolin-stimulated synthesis of cAMP; NA=not active; assay type: functional

Row | Structure (SMILES) | Ki [1] [nM] | Ki [2] [nM] | Ki [3] [nM] | alpha-2A agonist activity [5] | NA [6] | EC50 [9] [nM] | EC50 [10] [nM] | further results
1 | c1ccc([C@H]2CCCC[C@@H]2NC2=NCCO2)cc1 | 18.2 | 22.4 | 52.5 | inactive | inactive | – | – | NA [4]: inactive
2 | c1ccc(C[C@H]2CCCC[C@@H]2NC2=NCCO2)cc1 | 20.9 | 40.7 | 66.1 | inactive | – | – | – | NA [7]: inactive; NA [8]: inactive
3 | CCC[C@H]1CCCC[C@@H]1NC1=NCCO1 | 2.95 | 5.89 | – | – | – | 1.62 | – | EC50 [13]: 4.07 nM; EC50 [14]: 9.33 nM; Ki [15]: 24.5 nM
4 | c1ccc(CCC[C@H]2CCCC[C@@H]2NC2=NCCO2)cc1 | 15.1 | 32.4 | 32.4 | inactive | inactive | – | 26.9 | –

More lines, main results first:

Row | Ki [1] [nM] | Ki [2] [nM] | Ki [3] [nM] | alpha-2A agonist activity [5] | NA [6] | EC50 [9] [nM] | EC50 [10] [nM] | Structure (SMILES) | further results
5 | 15.8 | 102 | 85.1 | – | – | 70.8 | 2 | C(=C\c1ccccc1)/C[C@H]1C2CCC(C2)[C@H]1NC1=NCCO1 (some centres not stated) | NA [11]: inactive
6 | 13.8 | 40.7 | 79.4 | inactive | – | – | 13.8 | c1ccc(C[C@H]2C3CCC(C3)[C@H]2NC2=NCCO2)cc1 (some centres not stated) | NA [12]: inactive
7 | 28.2 | 91.2 | 123 | – | – | 11 | 21.4 | CCC[C@H]1C2CCC(C2)[C@H]1NC1=NCCO1 (some centres not stated) | Intrinsic activity [16]: 0.4; EC50 [14]: 562 nM; Intrinsic activity [17]: 0.9; Intrinsic activity [18]: 0.9
8 | 30.9 | 141 | 123 | – | – | 34.7 | 60.3 | c1ccc(CCC[C@H]2C3CCC(C3)[C@H]2NC2=NCCO2)cc1 (some centres not stated) | NA [11]: inactive
9 | 1.45 | 6.92 | 10.7 | – | inactive | – | – | c1ccc(CC[C@H]2CCCC[C@@H]2NC2=NCCO2)cc1 | NA [19]: inactive; NA [5]: inactive
